We go through 2 compounds from ChEMBL document CHEMBL5712906, “Discovery of a novel long noncoding RNA overlapping the LCK gene that regulates prostate cancer cell growth” (2019).

Active and inactive are the calls of the source. The calls are words filed in the database; no cut-off is given here.

The test system of test [1] is LNCaP. Description: Reduction in R1881-induced increase in LCK 3'-UTR expression in human LNCaP cells at 10 uM measured after 24 hrs by qPCR analysis. The format is functional, cell-based. A digest of the protocol: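 Cells seeded for 48 h, then exposed to 1 nM R1881 with or without 10 μM enzalutamide. RNA harvested 24 h after treatment. LCK transcript measured by qPCR with primers in the 3′UTR. n = 3.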

The target in test [2] is Histone acetyltransferase p300 (Homo sapiens) (UniProt Q09472). Kind of test: Inhibition of p300 in human LNCaP cells assessed as reduction in R1881-induced increase in PSA expression at 0.3 uM measured after 24 hrs by qPCR analysis. The format is cell-based. A digest of the protocol: (§1)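 Cells seeded 48 h in their usual growth medium, then given 1 nM R1881 with or without 0.3 μM inhibitor. RNA harvested 24 h after treatment; transcripts quantified by qPCR. HULLK measured with two independent LCK primer pairs (exon 13 or 3′UTR). PSA and TMPRSS2 transcripts serve as checks that p300 inhibition worked. n = 3.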
Chain of Histone acetyltransferase p300 (Homo sapiens) (Q09472 whole entry): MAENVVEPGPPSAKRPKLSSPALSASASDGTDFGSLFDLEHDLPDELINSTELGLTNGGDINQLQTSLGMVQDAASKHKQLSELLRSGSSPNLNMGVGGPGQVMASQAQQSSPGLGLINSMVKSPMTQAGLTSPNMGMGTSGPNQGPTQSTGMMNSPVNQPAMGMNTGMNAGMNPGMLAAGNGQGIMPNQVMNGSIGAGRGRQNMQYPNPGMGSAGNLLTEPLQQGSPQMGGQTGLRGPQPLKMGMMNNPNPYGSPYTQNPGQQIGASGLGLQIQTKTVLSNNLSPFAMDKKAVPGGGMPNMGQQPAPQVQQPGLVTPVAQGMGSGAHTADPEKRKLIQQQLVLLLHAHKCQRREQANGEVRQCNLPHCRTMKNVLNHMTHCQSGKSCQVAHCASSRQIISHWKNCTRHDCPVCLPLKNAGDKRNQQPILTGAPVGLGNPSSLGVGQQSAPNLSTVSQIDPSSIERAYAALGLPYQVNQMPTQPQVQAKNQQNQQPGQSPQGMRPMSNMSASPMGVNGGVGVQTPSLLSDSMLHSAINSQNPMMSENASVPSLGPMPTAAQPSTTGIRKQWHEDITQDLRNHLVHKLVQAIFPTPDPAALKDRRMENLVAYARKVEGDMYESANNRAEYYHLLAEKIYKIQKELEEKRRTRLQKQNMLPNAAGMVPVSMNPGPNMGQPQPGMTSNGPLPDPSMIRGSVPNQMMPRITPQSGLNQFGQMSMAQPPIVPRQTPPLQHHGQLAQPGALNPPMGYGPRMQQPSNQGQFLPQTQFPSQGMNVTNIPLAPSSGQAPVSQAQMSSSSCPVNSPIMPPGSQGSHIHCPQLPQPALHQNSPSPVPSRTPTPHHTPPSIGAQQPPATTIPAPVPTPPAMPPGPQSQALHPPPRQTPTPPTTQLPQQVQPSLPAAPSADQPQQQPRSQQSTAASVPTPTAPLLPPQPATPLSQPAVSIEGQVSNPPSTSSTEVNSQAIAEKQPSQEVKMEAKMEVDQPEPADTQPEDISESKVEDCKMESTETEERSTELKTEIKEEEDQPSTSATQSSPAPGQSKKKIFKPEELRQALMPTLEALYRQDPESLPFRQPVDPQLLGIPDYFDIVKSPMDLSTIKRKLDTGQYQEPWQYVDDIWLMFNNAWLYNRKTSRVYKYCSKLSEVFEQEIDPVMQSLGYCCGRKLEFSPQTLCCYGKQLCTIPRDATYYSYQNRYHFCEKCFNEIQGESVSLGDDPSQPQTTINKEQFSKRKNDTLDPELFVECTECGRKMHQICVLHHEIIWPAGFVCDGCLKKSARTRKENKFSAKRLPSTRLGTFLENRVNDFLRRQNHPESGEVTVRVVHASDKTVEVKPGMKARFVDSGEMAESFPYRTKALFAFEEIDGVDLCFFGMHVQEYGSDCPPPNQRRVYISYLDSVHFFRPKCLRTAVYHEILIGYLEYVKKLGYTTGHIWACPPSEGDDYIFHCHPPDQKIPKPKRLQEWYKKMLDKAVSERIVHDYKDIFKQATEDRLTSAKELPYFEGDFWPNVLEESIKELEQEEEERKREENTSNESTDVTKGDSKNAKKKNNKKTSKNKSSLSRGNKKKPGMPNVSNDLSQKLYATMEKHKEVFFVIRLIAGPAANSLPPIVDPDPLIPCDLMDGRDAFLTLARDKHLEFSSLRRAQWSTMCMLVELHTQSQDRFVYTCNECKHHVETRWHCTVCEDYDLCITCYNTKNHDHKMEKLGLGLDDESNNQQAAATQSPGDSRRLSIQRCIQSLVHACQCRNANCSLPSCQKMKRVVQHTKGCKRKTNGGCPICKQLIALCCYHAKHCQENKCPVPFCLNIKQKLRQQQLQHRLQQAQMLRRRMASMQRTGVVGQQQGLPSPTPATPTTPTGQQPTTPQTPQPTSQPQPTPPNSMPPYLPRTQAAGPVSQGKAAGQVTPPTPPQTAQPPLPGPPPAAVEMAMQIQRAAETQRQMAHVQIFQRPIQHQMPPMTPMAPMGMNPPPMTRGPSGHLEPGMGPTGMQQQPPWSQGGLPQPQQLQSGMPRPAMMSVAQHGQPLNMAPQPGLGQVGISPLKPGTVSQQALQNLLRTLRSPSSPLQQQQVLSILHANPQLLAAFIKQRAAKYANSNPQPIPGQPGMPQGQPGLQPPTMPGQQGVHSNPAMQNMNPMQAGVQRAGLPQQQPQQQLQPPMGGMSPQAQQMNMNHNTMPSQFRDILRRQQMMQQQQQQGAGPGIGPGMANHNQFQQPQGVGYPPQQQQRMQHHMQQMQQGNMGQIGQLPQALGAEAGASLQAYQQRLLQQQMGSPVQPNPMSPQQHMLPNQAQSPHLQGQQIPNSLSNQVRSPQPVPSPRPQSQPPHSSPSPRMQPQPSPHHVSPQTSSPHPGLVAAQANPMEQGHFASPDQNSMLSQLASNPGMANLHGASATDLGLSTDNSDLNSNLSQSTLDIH
For orientation: Quantitative PCR measures a nucleic acid by following its amplification.

For test [3] the target is unchanged. Description: Inhibition of p300 in human LNCaP cells assessed as reduction in R1881-induced increase in TMPRSS2 expression at 0.3 uM measured after 24 hrs by qPCR analysis. The format is cell-based. The procedure, abridged: as §1
Test [4] shares this target. Kind of test: Inhibition of p300 in human LNCaP C4-2 cells assessed as effect on HULLK expression at 0.3 uM measured after 24 hrs by qpCR analysis. The format is cell-based. A digest of the protocol: as §1
Test [5] has the same target. Description: Inhibition of p300 in human LNCaP C4-2 cells assessed as reduction in R1881-induced increase in HULLK expression at 0.3 uM measured after 24 hrs by qPCR analysis. The format is cell-based. The procedure, abridged:
as §1

Test [6] has the same target. Kind of test: Inhibition of p300 in human LNCaP cells assessed as reduction in R1881-induced increase in HULLK expression at 0.3 uM measured after 24 hrs by qPCR analysis. The format is cell-based. The procedure, abridged:
as §1

Test [7] shares this target. Kind of test: Inhibition of p300 in human LNCaP C4-2 cells assessed as reduction in R1881-induced increase in PSA expression at 0.3 uM measured after 24 hrs by qPCR analysis. The format is cell-based. The procedure, abridged:
as §1

Test [8] has the same target. Description: Inhibition of p300 in human LNCaP cells assessed as effect on HULLK expression at 0.3 uM measured after 24 hrs by qpCR analysis. The format is cell-based. The procedure, abridged: as §1
The target is the same in test [9]. Kind of test: Inhibition of p300 in human LNCaP C4-2 cells assessed as reduction in R1881-induced increase in TMPRSS2 expression at 0.3 uM measured after 24 hrs by qPCR analysis. The format is cell-based. A digest of the protocol: as §1

On to `CNC(=O)c1ccc(N2C(=S)N(c3ccc(C#N)c(C(F)(F)F)c3)C(=O)C2(C)C)cc1F`, for which, in test [1], the result was Active.

As to `CNC(=O)Nc1ccc2c(c1)CC[C@@]21OC(=O)N(CC(=O)N(Cc2ccc(F)cc2)[C@@H](C)C(F)(F)F)C1=O`, the inhibition entry in [2], in [3], in [5], in test [6], in test [7] and in test [9] was “Active” throughout. Besides, the inhibition entry in test [4] and in test [8] was “inactive” each time.
